In brackets after ≈: the same amount, converted by molar mass.
Legend:
Mus musculus = experiment: Inhibition of liver SCD1 activity in po dosed db/db mouse assessed as reduction in conversion of [14C]stearic acid to [14C]oleic acid; type: functional; details: read-out: ID50 (the source's name)
Outline: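 Seven-week-old male db/db mice dosed by oral gavage 2 h before i.p. [14C]stearate (100 µCi/kg in saline with 2% BSA). Livers harvested 1 h later and homogenized in cold PBS. Saponified homogenate analyzed by AgNO3-TLC for the [14C]oleate/[14C]stearate ratio. ID50 is the dose giving 50% inhibition.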

Acyl-CoA desaturase 1 = target: T1, Acyl-CoA desaturase 1 (Mus musculus, UniProt P13516); experiment: Inhibition of SCD1 in mouse microsome assessed as reduction in conversion of [14C]stearic acid to [14C]oleic acid after 30 mins; type: microsomes
T1 sequence (P13516 whole entry): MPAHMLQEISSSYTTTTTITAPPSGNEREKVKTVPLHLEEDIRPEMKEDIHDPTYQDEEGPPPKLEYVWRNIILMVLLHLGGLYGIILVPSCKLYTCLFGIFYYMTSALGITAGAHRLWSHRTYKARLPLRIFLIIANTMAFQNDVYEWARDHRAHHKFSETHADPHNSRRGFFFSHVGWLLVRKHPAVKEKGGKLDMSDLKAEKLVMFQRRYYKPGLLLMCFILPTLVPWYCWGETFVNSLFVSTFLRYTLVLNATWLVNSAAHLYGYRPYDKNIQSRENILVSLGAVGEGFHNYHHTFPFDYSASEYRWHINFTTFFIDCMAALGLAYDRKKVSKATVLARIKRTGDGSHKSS

Stearoyl-CoA desaturase [1] = target: T2, Stearoyl-CoA desaturase (Homo sapiens, UniProt O00767); experiment: Inhibition of SCD1 in HEK293A cell microsomes assessed as reduction in conversion of [14C]stearic acid to [14C]oleic acid after 30 mins; parameters: species or system HEK293-A, Microsome
T2 sequence (O00767 whole entry): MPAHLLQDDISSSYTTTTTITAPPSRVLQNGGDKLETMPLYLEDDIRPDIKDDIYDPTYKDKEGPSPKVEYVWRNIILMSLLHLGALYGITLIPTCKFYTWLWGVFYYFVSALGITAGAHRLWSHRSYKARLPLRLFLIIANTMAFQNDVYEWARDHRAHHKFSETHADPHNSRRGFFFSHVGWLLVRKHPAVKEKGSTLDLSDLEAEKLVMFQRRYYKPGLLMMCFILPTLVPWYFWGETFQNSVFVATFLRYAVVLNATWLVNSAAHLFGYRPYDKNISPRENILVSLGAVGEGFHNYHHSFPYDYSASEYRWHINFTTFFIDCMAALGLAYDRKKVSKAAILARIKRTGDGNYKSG

Stearoyl-CoA desaturase [2] = target: T2, Stearoyl-CoA desaturase; experiment: Inhibition of human SCD1 expressed in HEK293A cells assessed as reduction in conversion of [14C]stearic acid to [14C]oleic acid after 30 mins; type: cell-based, HEK293-A
Outline: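 293A cells stably expressing human SCD1 (G418-selected) grown to confluence in DMEM + 10% FBS. Cells preincubated with compound 30 min, then given 0.1 µCi [14C]stearate for 4 h. Lipids saponified in KOH, separated by AgNO3-TLC, and the [14C]oleate/[14C]stearate ratio used as activity. IC50 derived from this read-out.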

[3] = Tmax in C57BL/6J mouse at 20 mg/kg, po; type: ADME, organism-based; parameters: dose 20 mg/kg, route oral; details: in vivo
Outline: (§1)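 Oral gavage via intubation tube at 20 mg/kg in propylene glycol/Tween 4:1, n = 3 C57BL/6J mice. Plasma sampled up to 8 h after dosing. Values are arithmetic means of at least two experiments.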

[4] = Aqueous solubility of the compound at neutral JP-2 solution of pH 6.8 by HPLC analysis; type: physicochemical
Outline: (§2)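 Solubility measured in purchased aqueous acidic JP-1 (pH 1.2) or neutral JP-2 (pH 6.8) media. Samples analyzed by HPLC, with UV peak area compared to a calibration standard of 250 µM compound in CH3CN/water 1:1. Means of at least two experiments.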

[5] = AUC (0 to 8 hrs) in C57BL/6J mouse at 20 mg/kg, po; type: ADME, organism-based; parameters: time < 8 hr, dose 20 mg/kg, route oral; details: plasma; outline: as §1
[6] = Cmax in C57BL/6J mouse at 20 mg/kg, po up to 8 hrs; type: ADME, organism-based; parameters: dose 20 mg/kg, route oral; details: in vivo; outline: as §1
[7] = Aqueous solubility of the compound at acidic JP-1 solution of pH 1.2 by HPLC analysis; type: physicochemical; outline: as §2
[8] = Half life in C57BL/6J mouse at 20 mg/kg, po; type: ADME, organism-based; parameters: dose 20 mg/kg, route oral; details: in vivo; outline: as §1

Row | IC50 (Acyl-CoA desaturase 1) [nM] | IC50 (Stearoyl-CoA desaturase [1]) [nM] | IC50 (Stearoyl-CoA desaturase [2]) [nM] | Tmax [3] [min] | solubility [4] [µM] | AUC(0-t) at 8 h [5] [ng·h/mL] | Cmax [6] [ng/mL] | solubility [7] [µM] | half-life [8] [min] | Compound | ED50 (Mus musculus) [mg/kg]
1 | 3 | 4 | 9 | – | – | – | – | – | – | c1ccc(Cc2nnc(-c3ccc(N4CCC5(CCc6ccccc6O5)CC4)nn3)o2)nc1 | 6
2 | 2 | 1 | 4 | 60 | 4.2 (≈ 1.85 µg/mL) | 2400 | 1300 | 92 (≈ 40.5 µg/mL) | 48 | c1cncc(Cc2nnc(-c3ccc(N4CCC5(CCc6ccccc6O5)CC4)nn3)o2)c1 | 2
3 | 0.5 | 0.1 | 1 | – | – | – | – | – | – | Fc1ccc(F)c2c1CCC1(CCN(c3ccc(-c4nnc(Cc5cccnc5)o4)nn3)CC1)O2 | < 2
4 | 0.2 | 0.2 | 0.7 | 48 | < 0.5 | 2100 | 1100 | 91 (≈ 41.4 µg/mL) | 36 | Cc1cccc2c1CCC1(CCN(c3ccc(-c4nnc(Cc5cccnc5)o4)nn3)CC1)O2 | 1
5 | 0.04 | 0.06 | 1 | 48 | < 0.5 | 1400 | 690 | > 50 | 42 | Clc1cccc2c1CCC1(CCN(c3ccc(-c4nnc(Cc5cccnc5)o4)nn3)CC1)O2 | 1
